Assay results reported in ChEMBL document CHEMBL1131138, “A novel class of orally active non-peptide bradykinin B2 receptor antagonists. 3. Discovering bioisosteres of the imidazo[1,2-a] pyridine moiety” (J Med Chem, 1998).

Columns and labels:
B2 bradykinin receptor [1] = molecular target: T1, B2 bradykinin receptor (Homo sapiens, UniProt P30411); test: Inhibition specific binding of [3H]BK (1.0 nM) to human Bradykinin receptor B2 which was expressed in CHO (Chinese hamster ovary) cells by 50%.; type: cell-based
T1 sequence (P30411 whole entry): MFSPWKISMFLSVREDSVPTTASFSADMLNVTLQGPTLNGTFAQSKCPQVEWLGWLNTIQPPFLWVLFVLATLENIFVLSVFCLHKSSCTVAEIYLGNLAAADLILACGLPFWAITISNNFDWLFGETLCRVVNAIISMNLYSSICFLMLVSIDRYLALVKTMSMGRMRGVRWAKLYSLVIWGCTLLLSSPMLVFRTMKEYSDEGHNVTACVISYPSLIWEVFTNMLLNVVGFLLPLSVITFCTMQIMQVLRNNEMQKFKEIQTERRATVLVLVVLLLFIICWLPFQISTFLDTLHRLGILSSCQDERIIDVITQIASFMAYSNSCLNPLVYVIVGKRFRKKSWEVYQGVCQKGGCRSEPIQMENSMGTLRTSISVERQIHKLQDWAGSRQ
How it was run: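 CHO (dhfr−) cells stably expressing human B2 receptor, seeded at 3.0 × 10^4 cells/well and cultured 1 day. Whole cells incubated with 1.0 nM [3H]BK plus compound for 2 h at 4 °C in HEPES/N-methyl-D-glucamine buffer pH 7.2 with bacitracin, enalaprilat and BSA. Washed, solubilized in SDS/NaOH and counted. Nonspecific binding with 1 μM BK; DMSO below 3%; three experiments.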

B2 bradykinin receptor [2] = molecular target: T2, B2 bradykinin receptor (Cavia porcellus, UniProt O70526); test: Concentration required to inhibit specific binding of [ 3H]BK (0.06 nM) to Bradykinin receptor B2 in guinea pig ileum membrane preparations by 50%.; type: cell membranes
T2 sequence (O70526 whole entry): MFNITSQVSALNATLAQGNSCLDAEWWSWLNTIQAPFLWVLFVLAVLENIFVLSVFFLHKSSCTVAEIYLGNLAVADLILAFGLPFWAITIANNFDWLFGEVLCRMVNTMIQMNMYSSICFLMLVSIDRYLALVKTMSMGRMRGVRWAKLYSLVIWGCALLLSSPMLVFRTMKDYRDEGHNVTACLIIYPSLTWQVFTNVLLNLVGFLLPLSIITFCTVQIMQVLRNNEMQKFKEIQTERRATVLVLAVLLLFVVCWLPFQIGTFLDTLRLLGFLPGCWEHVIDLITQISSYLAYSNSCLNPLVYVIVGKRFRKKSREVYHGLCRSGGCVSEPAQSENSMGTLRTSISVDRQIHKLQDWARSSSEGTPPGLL
How it was run: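 Ileal membranes from male Hartley guinea pigs (0.2 mg protein/mL) in TES buffer pH 6.8 with phenanthroline, bacitracin, DTT, captopril and BSA. Incubated with 0.06 nM [3H]BK plus compound for 60 min at room temperature, then filtered through GF/B and counted by scintillation.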

Cavia porcellus [3] = test: Compound tested in vivo for inhibition of Bradykinin induced Bronchoconstriction in anaesthetized guinea pig at 1 mg/kg, po; type: functional
How it was run: (§1)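 Male Hartley guinea pigs (470–750 g), fasted overnight, anesthetized with ip pentobarbital (30 mg/kg) and ventilated at 10 mL/kg, 60 breaths/min. Given alcuronium (0.5 mg/kg iv) and propranolol (10 mg/kg sc). BK 5 μg/kg iv, with bronchoconstriction read as peak pulmonary insufflation pressure (modified Konzett–Rössler).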

B2 bradykinin receptor [4] = molecular target: T1, B2 bradykinin receptor; test: Concentration required to inhibit specific binding of [3H]BK (1.2 nM) to A-431 cells (human epidermoid carcinoma) which express Bradykinin receptor B2 by 50%.; type: cell-based
Cavia porcellus [5] = test: In vivo inhibition of Bradykinin induced Bronchoconstriction in anaesthetized guinea pig following 1 mg/kg p.o.; type: functional; conditions: route oral; how it was run: as §1
Cavia porcellus [6] = test: Inhibition of Bradykinin induced Bronchoconstriction in anaesthetized guinea pig at 0.32mg/kg, po; type: functional; how it was run: as §1

SMILES	IC50 (B2 bradykinin receptor [1]) [nM]	IC50 (B2 bradykinin receptor [2]) [nM]	IC50 (B2 bradykinin receptor [4]) [nM]	inhibition in vivo at 1 mg/kg (Cavia porcellus [3]) [%]	inhibition in vivo at 1 mg/kg (Cavia porcellus [5]) [%]	inhibition in vivo at 0.32 mg/kg (Cavia porcellus [6]) [%]
CC(=O)Nc1ccc(/C=C/C(=O)NCC(=O)N(C)c2ccc(Cl)c(COc3cccc4ncc(C)nc34)c2Cl)cc1	2.5	2.4	–	28.6	–	–
CCc1nc2c(OCc3c(Cl)ccc(N(C)C(=O)CNC(=O)/C=C/c4ccc(C(=O)NC)cc4)c3Cl)cccc2n1C	22	8.7	–	31.7	–	–
CNC(=O)c1ccc(/C=C/C(=O)NCC(=O)N(C)c2ccc(Cl)c(COc3cccnc3-n3c(C)ccc3C)c2Cl)cc1	2000	350	3500	–	–	–
CNC(=O)c1ccc(/C=C/C(=O)NCC(=O)N(C)c2ccc(C)c(COc3cccc4c3nc(OC)n4C)c2C)cc1	7.2	1.6	–	59.7	–	–
Cc1ccc2cccc(OCc3c(Cl)ccc(N(C)C(=O)CNC(=O)/C=C/c4cccc(C(=O)N(C)C)c4)c3Cl)c2n1	–	1.1	14	–	–	–
CNC(=O)c1ccc(/C=C/C(=O)NCC(=O)N(C)c2ccc(Cl)c(COCc3cccc(C)n3)c2Cl)cc1	> 10000	> 10000	> 10000	–	–	–
CNC(=O)c1ccc(/C=C/C(=O)NCC(=O)N(C)c2ccc(Cl)c(COc3cccc4c3nc(OC)n4C)c2Cl)cc1	2.2	0.83	–	21.7	–	–

Now from value to molecule, other results behind:

IC50 (B2 bradykinin receptor [1]) [nM]	IC50 (B2 bradykinin receptor [2]) [nM]	IC50 (B2 bradykinin receptor [4]) [nM]	SMILES	inhibition in vivo at 1 mg/kg (Cavia porcellus [3]) [%]	inhibition in vivo at 1 mg/kg (Cavia porcellus [5]) [%]	inhibition in vivo at 0.32 mg/kg (Cavia porcellus [6]) [%]
1.1	0.51	1.3	CNC(=O)c1ccc(/C=C/C(=O)NCC(=O)N(C)c2ccc(Cl)c(COc3cccc4ccc(C)nc34)c2Cl)cc1	–	81.9	67.4
56	110	59	CNC(=O)c1ccc(/C=C/C(=O)NCC(=O)N(C)c2ccc(Cl)c(COc3cccc4cnc(C)nc34)c2Cl)cc1	–	–	–
5.2	1	3.1	CNC(=O)c1ccc(/C=C/C(=O)NCC(=O)N(C)c2ccc(Cl)c(COc3cccc4ncc(C)nc34)c2Cl)cc1	–	–	–
1100	380	860	CNC(=O)c1ccc(/C=C/C(=O)NCC(=O)N(C)c2ccc(Cl)c(COc3cccc4oc(C)nc34)c2Cl)cc1	–	–	–
67	9.1	43	CNC(=O)c1ccc(/C=C/C(=O)NCC(=O)N(C)c2ccc(Cl)c(COc3cccc4c3nc(C)n4C)c2Cl)cc1	–	–	–
–	> 10000	> 10000	CNC(=O)c1ccc(/C=C/C(=O)NCC(=O)N(C)c2ccc(Cl)c(COc3cccc4cnc(C)cc34)c2Cl)cc1	–	–	–
2900	170	4300	CNC(=O)c1ccc(/C=C/C(=O)NCC(=O)N(C)c2ccc(Cl)c(COc3cccc4nc(C)cnc34)c2Cl)cc1	–	–	–
